Test results published in ChEMBL document CHEMBL4513216, “Probing the Open Global Health Chemical Diversity Library for Multistage-Active Starting Points for Next-Generation Antimalarials” (ACS Infect Dis, 2020).

Assay: Toxicity liver stage against HepG2, at 10uM
Format: cell-based
Parameters: test concentration 10 uM, cell line HepG2-A16-CD81EGFP
Settings: human, HepG2-A16-CD81EGFP cells; read-out: INHIBITION
Summary of the method: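 Uninfected HepG2-A16-CD81EGFP cells, 3 × 10^3 per well, 1536-well, plated on prespotted compound at 10 μM final, parasite-free screening media added to match infected plates; puromycin 10 μM positive, DMSO 0.5% negative; run in parallel with 48 h PbLuc assay at 37 °C, 5% CO2; viability by CellTiter-Glo luminescence, normalized to controls.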

Row | Compound | cytotoxicity at 10 µM
1 | NC(=O)c1nc(-c2cccc(Cl)c2)oc1N | 2.69%
2 | COCCN1C(=O)CO[C@H]2CN(S(=O)(=O)c3ccccc3)C[C@H]21 | -0.843%
3 | O=C1COC[C@H]([C@H](O)c2ccc(NC(=O)c3ccco3)cc2)N1 | -2.33%
4 | CN1CCC(N(C)C(=O)Nc2ccc(Cl)cc2)CC1 | -0.211%
5 | Cc1occc(=O)c1OCC(=O)N1CCN(c2cccc(Cl)c2)CC1 | -1.18%
6 | CC(C)n1cnc2ccc(NC(=O)CCCn3cccn3)cc2c1=O | -10.6%
7 | Cn1nc(-c2ccccc2NC(=O)c2cncc(Br)c2)ccc1=O | 0.461%
8 | O=C(CC1CC1)NC1CCc2c(ccc(=O)n2CC2CC2)C1 (centres undefined) | 6.34%
9 | CN(Cc1ccncc1)C1CC2(CCN(C(=O)c3ccnnc3)CC2)C1 | -5.45%
10 | CC1=N[C@@]2(CC[C@@H]3CN(C(=O)NCC(C)C)C[C@@H]32)C(=O)N1C | 5.01%
11 | O=C1NC(c2ccccc2)=N[C@@]12CC[C@@H]1CN(Cc3ccoc3)C[C@@H]12 | 5.22%
12 | COCC1CN(Cc2cc(C)on2)Cc2cn(CC3CC3)nc21 (centres undefined) | 8.91%
13 | O=C(c1cccs1)N1CC(C(=O)N2CCCC2)C2(CCOCC2)C1 (centres undefined) | -2.64%
14 | O=C(Nc1ccccc1)C1CN(Cc2nccs2)CC12CCOCC2 (centres undefined) | 1.61%
15 | CS(=O)(=O)N1CCOCC2(CCN(C(=O)c3cnccn3)CC2)C1 | -0.152%
16 | Cc1cc(SCC(N)=O)nc(-c2ccc(F)cc2)n1 | -3.42%
17 | Cc1[nH]/c(=N/C(=O)Cn2nc(N3CCOCC3)ccc2=O)sc1C | 1.81%
18 | Cc1ccc(Cn2c(=O)[nH]c3cccnc3c2=O)cc1 | 1.61%
19 | O=c1[nH]c(N2CCCCC2)nc2nccc(-c3ccc4c(c3)OCO4)c12 | 9.54%
20 | Cc1occc1C(=O)N1CCC2(CCC(C(=O)NCC3CC3)O2)CC1 (centres undefined) | 9.53%
21 | CCOCC1CN(S(C)(=O)=O)Cc2ncn(CC3CC3)c21 (centres undefined) | -12%
22 | Cc1ccc(NC(=O)c2n[nH]c(-n3cnnc3)n2)cc1 | 6.33%

Row | Compound | cytotoxicity at 10 µM
23 | CCCN(c1ccccc1C(=O)O)S(=O)(=O)c1ccc2ccccc2c1 | -2.32%
24 | CCN1CCCC(O)(CNCc2ccc3c(c2)OCO3)C1 (centres undefined) | 2.34%
25 | CN(CC1(O)CCN(c2ccnc3ccncc23)CC1)C(=O)CCN | -6.86%
26 | CC(NC(=O)C1CCCCC1)c1cc(O)nc(-c2cccnc2)n1 (centres undefined) | 5.84%
27 | CNC(=O)C1CN(C)CCN1c1nc(C)cc(C)n1 (centres undefined) | 15.3%
28 | CC(=O)N[C@@H]1CN(C(=O)Cc2coc3cc(C)ccc23)C[C@H]1O | 5.84%
29 | Cc1cc(N(C)C)nc(C2(C)CCNCC2)n1 | 7.79%
30 | O=C(N[C@@H]1CC[C@@H](N2CCCC2)[C@@H]1O)c1cc2ccccc2[nH]1 | -4.92%
31 | COc1ccc(-c2cc(C(=O)NCCn3ccnc3)n(C)n2)cc1 | 3.86%
32 | CC(=O)N[C@@H]1CN(C(=O)CC2CCOCC2)C[C@H]1O | -3.3%
33 | COc1ccc(-c2cc3nc([C@H](C)NC(=O)C4CC4)nn3cn2)cc1 | -27%
34 | COc1ccc(CNc2ncc(-c3cc(C)no3)c(C(C)C)n2)cc1 | 2.73%
35 | O=C(NC1CCCc2nc(N3CCOCC3)ncc21)C1CCCC1 (centres undefined) | -2.3%
36 | CC(NCCCN1CCCC1=O)c1cc(Br)ccc1F (centres undefined) | 1.63%
37 | CC(Cc1ccccc1F)C(=O)Nc1cccc(OCC(N)=O)c1 (centres undefined) | -1.34%
38 | CCN(CC1CCOC1)S(=O)(=O)Cc1cc(Cl)ccc1OC (centres undefined) | 3.1%
39 | O=C1CCC(=O)N1CCn1nnc(-c2cccc(Cl)c2)n1 | -5.05%
40 | Cc1nc(-c2ccco2)ccc1C(=O)NCC(=O)N1CCCCC1 | -7.76%
41 | CN(C)CCOc1ccc(CNC(=O)c2cccc(Cl)c2Cl)cc1 | 15.5%
42 | Cc1nc(CN2CCC(CNC(=O)C3CCOC3)CC2)oc1C (centres undefined) | 0.0966%
43 | Cn1ccnc1-c1cccc(NC(=O)NCC(=O)NC(C)(C)C)c1 | -3.84%
44 | CCCc1cc(NC2CCc3nc(C(C)C)nn3C2)n2ncnc2n1 (centres undefined) | -1.41%

Row | Compound | cytotoxicity at 10 µM
45 | CC(C)Oc1cccc(C(O)CNC(=O)NCc2cccs2)c1 (centres undefined) | -2.79%
46 | CCOc1cccc(C(=O)NCCC(=O)NCc2ccncc2)c1 | 0.961%
47 | Cc1noc(C(C)N2CCN(c3ccc(C#N)cn3)CC2)n1 (centres undefined) | -0.871%
48 | Cc1nnc(NCCC(=O)N(C)Cc2ccccc2)c(C#N)c1C | -1.04%
49 | CNS(=O)(=O)CC(=O)N(Cc1c(F)cccc1F)C1CCCC1 | -1.98%
50 | CCN(Cc1ccoc1)C(=O)c1cc(C)c(C)c(S(N)(=O)=O)c1 | -1.69%
51 | CCC(C)NC(=O)CCc1ccnc2ccccc12 (centres undefined) | 5.44%
52 | Cc1oc(-c2ccccc2)nc1CC(=O)NC1=NCCS1 | 0.898%
53 | O=C(CC1CCCO1)NCCc1ccc(Br)cc1F (centres undefined) | -7.78%
54 | NC(=O)CCNCc1c(Cl)cccc1N1CCCC1 | 8.15%
55 | O=C(NC1CCCN(c2ccccc2Cl)C1)c1nc(=O)[nH][nH]1 (centres undefined) | -10.9%
56 | COc1ccccc1C1CCN(C(=O)c2ncccc2OC(C)C)C1 (centres undefined) | -0.67%
57 | N#Cc1ccc(NC2CCN(Cc3ccccn3)CC2)c(F)c1 | 0.109%
58 | O=C(CN1CCCNC1=O)N1CCCC(c2nccs2)C1 (centres undefined) | -12.5%
59 | CN(CCNC(=O)N1CCN(Cc2ccon2)CC1)C1CCCC1 | 15.6%
60 | CC(Cn1cccn1)NC(=O)Nc1ccc(F)cc1 (centres undefined) | 19.7%
61 | COc1ccc(CC(=O)N2CCCN(c3ccc(C#N)cc3)CC2)cc1 | -1.95%
62 | Cc1nnn2c1COC(CNC(=O)c1cccn1C)C2 (centres undefined) | 6.09%
63 | CCNc1ncc(CN2C[C@@H](CN3CCC(CO)CC3)[C@@H](CO)C2)cn1 | -6.03%
64 | Cc1nn(CCNS(=O)(=O)NCc2ccccc2)c(C)c1Cl | -6.49%
65 | Cn1c(CN2CCC(O)CC2)nnc1C1CCCN(c2ccncc2)C1 (centres undefined) | 9.29%
66 | Cn1cnnc1SCC(=O)NC1CC(=O)N(CCc2ccccc2)C1 (centres undefined) | 3.03%

Row | Compound | cytotoxicity at 10 µM
67 | O=C(CCc1nc(Cl)n[nH]1)N1C[C@@H](CN2CCCCC2)[C@@H](CO)C1 | -0.104%
68 | Cc1ncccc1Oc1ncnc(N2CCC(O)(CO)CC2)c1C | -2.4%
69 | CCn1cnnc1CCNCc1c[nH]nc1-c1ccc(F)cc1 | 1.31%
70 | CN(Cc1cc(C2CC2)[nH]n1)Cc1cc2ccc(F)cc2[nH]c1=O | 7.84%
71 | CN(C)C[C@H]1C[C@@H](CO)CN(C(=O)CCc2nc(Cl)n[nH]2)C1 | -3.73%
72 | COCC(=O)N1CCN(C(=O)Cc2cccs2)[C@H]2CS(=O)(=O)C[C@H]21 | 2.21%
73 | Cc1nc(-c2ccncc2)ncc1C(C)NC(=O)Cn1ccccc1=O (centres undefined) | 4.01%
74 | Cc1cncc(C(=O)N2CCN(c3cnn(C)c(=O)c3)CC2)c1 | -20.4%
75 | CCC(=O)N1Cc2nnc(C3CCOCC3)n2C(Cc2c[nH]cn2)C1 (centres undefined) | -11.2%
76 | O=S1(=O)C[C@@H]2[C@H](C1)N(Cc1ncc[nH]1)CCN2Cc1cccnc1 | 0.875%
77 | Cc1cccc2c1nc(CCO)n2-c1ccc(N)nc1 | -1.32%
78 | CCNc1ccnc(NCC2CNCCO2)n1 (centres undefined) | 3.71%
79 | CC/C=C(\C)CN1CCC(CNC(=O)c2ccnc(N)c2)C1 (centres undefined) | 8.32%
80 | Cn1cc(Cl)c(CN2CCn3nc(C(=O)N4CCCC4)cc3C2)n1 | 2.42%
81 | Fc1ccc(OC2CCN(CCn3cncn3)CC2)cc1 | -5.92%
82 | CN(CCC1CCOCC1)C(=O)C1CCC(=O)N(Cc2ccccn2)C1 (centres undefined) | -2.06%
83 | Cc1cncc(C(=O)N2CCCC(O)(CN(C)C)CC2)c1 (centres undefined) | 6.22%
84 | Cc1ncc(C(=O)N2CCCC(C(=O)c3nccn3C)C2)c(O)n1 (centres undefined) | -2.28%
85 | CCOCCn1nc(C)cc1C(=O)N1CC[C@](C)(O)C(C)(C)C1 | 0.429%
86 | CN1C[C@@H](n2cnc(-c3ccccc3)c2-c2c[nH]cn2)C[C@H]1C(=O)O | 0.791%
87 | CCOc1ccc(C(=O)CCC(=O)NCc2cncn2CC)cc1C | 0.902%
88 | CCn1cc(NC(=O)NCC(c2cccc(OC)c2)N(C)C)cn1 (centres undefined) | -7.25%

Row | Compound | cytotoxicity at 10 µM
89 | Cc1c(C(=O)NCc2ccnc(OCC(F)(F)F)c2)cnn1C | -5.78%
90 | Cc1nccn1C1CCCN(C(=O)c2cccc(Cn3ccnc3)c2)C1 (centres undefined) | -24.6%
91 | COc1cc(OC)cc(C(=O)N(C)Cc2nnc3ccccn23)c1 | -26.9%
92 | CC(C)c1nc(C2CCCN(C(=O)c3ccc4[nH]nnc4c3)C2)no1 (centres undefined) | 7.34%
93 | CCN(Cc1ccc2c(c1)OCO2)Cc1nc2c(cnn2C)c(=O)[nH]1 | -21%
94 | Cc1ccsc1C(=O)N1CCN(Cc2cscn2)CC1 | -12%
95 | CN(C)c1cc(CNC(=O)c2cnccn2)ccn1 | -17.7%
96 | CC1CN(C(=O)c2ccn(-c3cccc(Cl)c3)n2)CCO1 (centres undefined) | -5.25%
97 | CNC(=O)C1CCN(C(=O)c2ccn(-c3ccc(F)cc3)n2)CC1 | -2.7%
98 | Cc1cnn(CC2CCCN2C(=O)c2cccc(CC#N)c2)c1 (centres undefined) | -8.62%
99 | COCCc1noc(CN2CCCC2Cn2cc(C)cn2)n1 (centres undefined) | -3.32%
100 | CC1(C)Cc2cc(-c3cncn3CCNC3CCS(=O)(=O)C3)ccc2O1 (centres undefined) | 2.95%
101 | c1cnc(N2CCCC3(COCCN(CC4CC4)C3)C2)nc1 (centres undefined) | 3.22%
102 | CN1CC(=O)N(c2ccsc2)CC12CCN(S(=O)(=O)C1CC1)C2 (centres undefined) | -0.298%
103 | Cc1ccc2c(n1)N(CCn1cccn1)CCN(CC1CC1)C2 | 8.83%
104 | O=C(c1ccco1)N1CCO[C@@H]2CN(Cc3nccs3)CC[C@@H]2C1 | -111%
105 | O=c1ccc2c(n1Cc1cccnc1)CCN(CC1CCOC1)CC2 (centres undefined) | 8.13%
106 | O=C(Nc1cccnc1)[C@H]1CN(C2CCCC2)C[C@H]2OCC[C@@H]12 | 9.81%
107 | COc1ccc(S(=O)(=O)N2Cc3c(CN(C)C)nn(C)c3C2)cc1 | 3.94%
108 | CC(=O)N1CCN(Cc2ccc(F)cc2)CC2(CC(=O)N(C)C2)C1 (centres undefined) | -2.78%
109 | CN(C)C(=O)[C@H]1C[C@H]2CN(c3ncccn3)C[C@@H]1O2 | 6.1%
